GSK3beta inhib – blocks human GSK3beta kinase activity; AID 2097; activity score (negative = inhibition), % at 10 µM; hit rate 0.038% among 300,000; GST-GSK3beta kinase, ADP-Glo luminescence, 60 min; active compounds read low; P49841;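 active = more than half of replicate wells score below -50%, meaning over 50% inhibition versus plate controls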;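 also: 0% = median DMSO wells and -100% = median GW8510 positive control wells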
Target sequence (P49841 whole entry, looked up): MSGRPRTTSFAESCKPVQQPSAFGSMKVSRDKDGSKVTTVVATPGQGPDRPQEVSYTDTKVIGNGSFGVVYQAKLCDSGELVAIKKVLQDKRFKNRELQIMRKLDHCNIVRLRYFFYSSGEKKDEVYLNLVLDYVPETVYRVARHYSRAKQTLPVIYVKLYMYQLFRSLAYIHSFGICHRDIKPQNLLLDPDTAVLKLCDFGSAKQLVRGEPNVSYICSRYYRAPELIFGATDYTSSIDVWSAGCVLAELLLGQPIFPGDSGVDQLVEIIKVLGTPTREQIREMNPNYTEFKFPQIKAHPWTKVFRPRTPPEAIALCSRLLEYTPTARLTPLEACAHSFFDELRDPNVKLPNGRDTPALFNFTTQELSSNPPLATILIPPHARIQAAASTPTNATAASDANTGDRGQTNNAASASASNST
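Test system – GST-tagged human GSK3beta kinase, cell-free · Incubation – 60 min enzyme reaction, room temperature · Signal – ADP-Glo luminescence · Also added – peptide substrate and ATP at 25 µM · Controls – DMSO neutral wells and GW8510 at 20 µM as positive · Buffer or medium – Tris/MgCl2 kinase buffer · Measure – Luminescence-derived activity versus plate DMSO and GW8510 wells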
Dyrk1A ADPGlo – blocks rat Dyrk1A kinase activity; AID 504441; hit rate 0.43% among 310,000; ADP-Glo luminescence, NFATc1 peptide; Q63470; inhibition, % at 12.5 µM; in the data active = inhibition above about 50%;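 also: plate controls were vehicle with enzyme for no effect and no enzyme for full effect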
STK33 kinase inh – blocks human STK33 kinase activity. purified STK33, MBP phosphorylation, ADP-Glo luminescence. inhibition, % at 10 µM. hit rate 0.073% among 320,000. AID 2661;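 active = inhibition at or above 25%, using the most active replicate where run in duplicate; inactive = inhibition below 25%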
Arr AP2 block – human beta-arrestin and AP2 interaction inhibition; hit rate 0.31% among 340,000; inhibition, % at 10 µM; AID 504490; FITC-arrestin peptide / GST-AP2 beads, flow cytometry; AP2 beta2 appendage carries R879A mutation;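 active = inhibition above a set limit, near 3 SD of compounds lacking own fluorescence, cut at about 54% in these data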;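 also: plate controls were DMSO wells for no effect and 5 µM unlabelled arrestin peptide for full effect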
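System: GST-tagged AP2 beta2-adaptin appendage (R879A) on 4 µm glutathione beads / Reagent: FITC-arrestin peptide, 50 nM / Detection: HyperCyt-sampled flow cytometry, FL1 channel, ex 488/em 535 nm / Timing: 12 min plus 1 h, RT / Buffer or medium: PBS plus Tween 20 (0.05%) and BSA (0.1%)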
Rin1 Abl inh – inhibitors of human Rin1-Abl protein interaction; P00519+Q13671; TR-FRET Rin1/Abl binding, biochemical; inhibition, % at 7.35 µM; hit rate 0.4% among 360,000; AID 588664; in the data active = inhibition above about 5%, passing the limit was not always enough
GSK3 alpha inh – inhibitors of human GSK-3 alpha kinase. P49840. ADP-Glo luminescence, 60 min. inhibition, % at 10 µM. hit rate 0.1% among 320,000. AID 2650;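 active = more than half of replicates show inhibition above 20%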;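 also: GST-tagged GSK-3 alpha with peptide substrate and 25 µM ATP; 0% = DMSO neutral wells and 100% = GW8510 positive control wells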
Rin1-Abl confirm – confirmation of inhibitors of human Rin1-Abl interaction; AID 602124; shares compounds with Rin1 Abl inh; TR-FRET Rin1-Abl binding, purified proteins; hit rate 49% among 1,300; inhibition, % at 7.35 µM
GFP quench-1 – GFP fluorescence interference artifact; shares compounds with Rin1 Abl inh; inhibitors/quenchers counterscreen; inhibition, % at 6.75 µM; hit rate 8.5% among 1,300;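 also: ABL1-eGFP fusion protein alone without its partner RIN1-SBP; 0% = protein with vehicle and 100% = wells lacking protein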
GFP quench DR – quenches GFP in dose response, Rin1-Abl counter-screen | 230 tested, under 10 active | GFP fluorescence interference/quenching counterscreen | shares compounds with Rin1 Abl inh | AID 602182 | IC50, µM; call rule not given here;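 also: ABL1-eGFP fusion protein alone without its RIN1 binding partner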
GFP quench-2 – counter-screen for Rin1-Abl interaction inhibitors: GFP fluorescence quenching. AID 602397. IC50, µM. 25 tested, under 10 active. shares compounds with Rin1 Abl inh. GFP fluorescence quenching counterscreen, biochemical; call rule not given here
Numbers without * were called inactive; · = no result given. Rows were chosen to be rich in hits. Some 0.99% of all compounds tested hit in one or more screens of this group. Rule as the data show it, unless noted: active = inhibition above about 6.5%; inactive = the rest.

SMILES	GSK3beta inhib	Dyrk1A ADPGlo	STK33 kinase inh	Arr AP2 block	Rin1 Abl inh	GSK3 alpha inh	Rin1-Abl confirm	GFP quench-1	others
C[C@@H]1CN([C@H](C)CO)S(=O)(=O)c2ccc(C#Cc3ccccc3F)cc2O[C@@H]1CN(C)C(=O)Cc1ccccc1	·	·	·	·	0	·	·	·
O=C(Cc1ccc(NC(=O)C2CCN(C(=O)CCc3ccccc3)CC2)cc1)Nc1ccc(C(=O)N2CCOCC2)cc1	·	6	·	-4	4	·	·	·
CN(C)c1cccc(NC(=O)c2cccc3c(-c4ccc(F)c(F)c4)coc23)c1	·	·	·	·	2	·	·	·
N#CC1=C(N)Oc2nc[nH]c(=O)c2C1c1cccs1 (configuration not stated)	1	-5	0	13	3	0	·	·
N/C(=N\OC(=O)c1ccc2c(c1)OCO2)c1cccc([N+](=O)[O-])c1	1	5	4	3	0	0	·	·
O=C(Cc1ccc(NC(=O)C2CCN(C(=O)C3CCC3)CC2)cc1)Nc1ccc(C(=O)N2CCOCC2)cc1	·	-1	·	3	23*	·	21*	0	GFP quench DR=>67
COc1ccc(CN2C[C@@H](CO)O[C@@H](n3cnc4c(NC5CCC5)ncnc43)C2)cc1	·	·	·	·	12*	·	11*	0
CC1=NN(c2ccc(Cl)cc2)C(=O)C1	2	-1	-2	11	14*	-1	0	1
CC(=O)c1ccc(OCCCC(=O)N2CCN(S(=O)(=O)c3ccc(C)cc3C)CC2)cc1	2	-4	-1	31	7.5*	1	0	0
CN(CCc1ccccc1)C(=O)c1ccc(NC(=O)Cc2ccc(NC(=O)C3CCN(C(=O)C4CCCC4)CC3)cc2)cc1	·	-2	·	38	60*	·	68*	1	GFP quench DR=>67;GFP quench-2=>68
CCOc1ccc(C(C(=O)NCC2CCCO2)N(C(=O)c2snc(C(N)=O)c2N)c2cccc(F)c2)cc1 (configuration not stated)	2	1	-1	22	3	1	·	·
Cc1c(C(=O)N2CCCCCC2)oc2ccccc12	4	-2	-1	-1	6.6*	0	1	-1
Cn1c(CNC(=O)CCNC(=O)c2ccccc2F)cc(=O)n(C)c1=O	7	3	1	-12	2	-1	·	·
CCc1cc(=O)oc2cc3occ(C)c3cc12	-1	11	5	42	11*	8	-2	2
OCCNc1ncnc2c1ncn2[C@H]1CN(Cc2ccc(-c3ccccc3)cc2)C[C@@H](CO)O1	·	·	·	·	24*	·	28*	0	GFP quench DR=>68
COc1ccc(-c2[nH][nH]c(=O)c2NC(=O)c2ccccn2)cc1	·	·	·	·	4	·	·	·
CN(C)C(CNC(=O)c1cc(S(=O)(=O)N(C)c2ccc(F)cc2)ccc1Cl)c1cccs1 (configuration not stated)	·	0	·	29	6	·	·	·
CC(=O)c1ccc2c(c1)C1C=CCC1C(C(=O)O)N2 (configuration not stated)	·	11	·	23	14*	·	13*	43*
Cc1cccc(NC(=O)CNC(=O)c2cn(Cc3ccccc3)nc2-c2cccnc2)c1C	·	·	-1	-2	1	-2	·	·
CCCCOc1ccccc1C1NC(=O)CCC1[N+](=O)[O-] (configuration not stated)	3	41	0	18	-1	-2	·	·
NS(=O)(=O)c1ccc(N2CCOCC2)c(C(=O)NCCCSc2ccccc2)c1	·	·	-2	-9	4	2	·	·
CCOc1ncccc1C(=O)OC(C)C(=O)Nc1ccc(Cl)cn1 (configuration not stated)	·	·	·	21	8.2*	·	-2	1
CCCCn1c(N)c(N(C(=O)CSc2nnc(C)n2-c2ccccc2)C2CCCC2)c(=O)[nH]c1=O	·	·	-1	29	3	0	·	·
CCOC(=O)Nc1nnc(Cc2ccc(Cl)c(Cl)c2)s1	-1	-1	0	-4	9.3*	0	-2	0

Bioassay records as filed in PubChem.
